The test system of data set [1] is Echinochloa crus-galli. The experiment in a line: (§1) Phytotoxicity against Echinochloa crus-galli (barnyard grass) assessed as mortality measured after 3 days at 5 mg/ml by foliar spraying. It counts as functional. To be noted: for mortality at 5000 µg/mL: 72 h. In a few lines:
(§2)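 Whole plants sprayed on the foliage with freshly prepared test solution at 5 mg/mL. Spray volume was matched to foliar surface area, roughly 1 to 3 mL per pot. One or two pots were treated per species, depending on foliar area and plant availability.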

For the next data set, the system named is Taraxacum officinale. The data set can be described thus: Phytotoxicity against dandelion Taraxacum officinale (dandelion) assessed as mortality measured after 3 days at 5 mg/ml by foliar spraying. It counts as functional. As to conditions: 72 h. The gist of the method: as §2
The next data set relates to Erigeron canadensis. The data set can be described thus: Phytotoxicity against Conyza canadensis (horseweed)assessed as mortality measured after 3 days at 5 mg/ml by foliar spraying. It counts as functional. As to conditions: 72 h. The gist of the method:
as §2

For a further data set, the system named is Digitaria sanguinalis. The data set can be described thus: Phytotoxicity against Digitaria sanguinalis (hairy crabgrass) assessed as mortality measured after 3 days at 5 mg/ml by foliar spraying. It counts as functional. To be noted: 72 h. The gist of the method:
as §2

The subject of the next data set is Leptochloa. The experiment in a line: Phytotoxicity against Leptochloa fascicularis (sprangletop) assessed as mortality measured after 3 days at 5 mg/ml by foliar spraying. It counts as functional. To be noted: 72 h. The gist of the method: as §2
Data set [2] concerns Echinochloa crus-galli. Described as §1. To be noted: 72 h. It counts as functional. In a few lines:
as §2

Another data set deals with Solanum nigrum. The data set can be described thus: Phytotoxicity against Solanum nigrum (black nightshade) assessed as mortality measured after 3 days at 5 mg/ml by foliar spraying. It counts as functional. As to conditions: 72 h. In a few lines:
as §2

For a further data set, the system named is Mutarda arvensis. The experiment in a line: Phytotoxicity against wild mustard Sinapis arvensis assessed as mortality measured after 3 days at 5 mg/ml by foliar spraying. Format: functional. To be noted: 72 h. The gist of the method:
as §2

A further data set relates to Amaranthus retroflexus. The experiment in a line: Phytotoxicity against Amaranthus retroflexus assessed as mortality measured after 3 days at 5 mg/ml by foliar spraying. Format: functional. As to conditions: 72 h. In a few lines: as §2
The subject of the next data set is Convolvulus arvensis. The experiment in a line: Phytotoxicity against Convolvulus arvensis assessed as mortality measured after 3 days at 5 mg/ml by foliar spraying. It counts as functional. To be noted: 72 h. The gist of the method:
as §2

A further data set has as its system Cyperus difformis. The experiment in a line: Phytotoxicity against sedge Cyperus difformis assessed as mortality measured after 3 days at 5 mg/ml by foliar spraying. Format: functional. As to conditions: 72 h. In a few lines: as §2
In the next data set the test system is Poa annua. The experiment in a line: Phytotoxicity against annual bluegrass Poa annua assessed as mortality measured after 3 days at 5 mg/ml by foliar spraying. It counts as functional. To be noted: 72 h. In a few lines: as §2
Another data set deals with Chenopodium album. The data set can be described thus: Phytotoxicity against Chenopodium album assessed as mortality measured after 3 days at 5 mg/ml by foliar spraying. It counts as functional. To be noted: 72 h. In a few lines:
as §2

The next data set concerns Oryza sativa. The experiment in a line: Herbicidal activity against Oryza sativa (rice) (M-104) Oryza sativa L assessed as mortality measured after 3 days at 5 mg/ml by foliar spraying. It counts as organism-based. As to conditions: in vivo, other, 72 h. In a few lines: as §2
The subject of another data set is Rumex crispus. The experiment in a line: Phytotoxicity against curly dock Rumex crispus assessed as mortality measured after 3 days at 5 mg/ml by foliar spraying. It counts as functional. To be noted: 72 h. In a few lines: as §2

The source of these data is ChEMBL document CHEMBL3045604, “Phytotoxicity of sarmentine isolated from long pepper (Piper longum) fruit” (J Agric Food Chem, 2010).

Activity calls are given as the source filed them. No cut-off for these calls is given here. Bounds are passed on as bounds.

With `CCCCCCC/C=C/C(=O)N1CCCCCC1`, the mortality at 5000 µg/mL in the data set on Echinochloa crus-galli [1] is 80%.
The same measure, in the same setting: the result for `CCCCCCCCCC(=O)N1CCCCC1` [N-(DECANOYL)PIPERIDINE] reads 80%; that for `O=C(/C=C/c1ccccc1)NC1CCCC1`, below 20%; that for `O=C(/C=C/c1ccccc1)N1CCCCCC1`, below 20%.
The same measure, in the same setting: next, `CCCCC/C=C\C=C\C(=O)OCC`: below 20%; `CCCCCCC/C=C/C(=O)NC1CCCC1`: below 20%; `CCCCC/C=C\C=C\C(=O)N1CCCC1` [(2E,4Z-DECADIENOYL)PYRROLIDINE]: 80%.
Same read-out and setting: the result for `CCCCCCCCCC(=O)N1CCCC1` [N-(DECANOYL)PYRROLIDINE] reads 80%; that for `CCCCCCC/C=C/C(=O)O` [2E-DECENOIC ACID], 80%; that for `CCCCC/C=C\C=C\C(=O)N1CCCCCC1` [(2E,4Z-DECADIENOYL)HEXAMETHLENEIMINE], 80%.
`CCCCC/C=C/C=C/C(=O)N1CCCC1` [SARMENTINE]: the mortality at 5000 µg/mL in the data set on Taraxacum officinale is 80%; with Erigeron canadensis, below 20%; in the data set with Digitaria sanguinalis, 80%; in the data set with Leptochloa, 80%; with Echinochloa crus-galli [2], 80%; in the data set with Solanum nigrum it was 80%. In addition, the mortality at 5000 µg/mL in the data set with Echinochloa crus-galli [1] worked out at 80%; with Mutarda arvensis it was 80%; in the data set with Amaranthus retroflexus, 80%; with Convolvulus arvensis, 80%; in the data set with Cyperus difformis it was 20%; in the data set with Poa annua it was 80%. Moreover, the mortality at 5000 µg/mL in the data set with Chenopodium album and in the data set on Rumex crispus was 80% in each case. In addition, the mortality result in the data set on Oryza sativa is on record as “Not Active”.
With `O=C(O)/C=C/c1ccccc1` [CINNAMIC ACID], the mortality at 5000 µg/mL with Echinochloa crus-galli [1] stood at 60%.
The same measure, in the same setting: next, `CCCCCCCCCC(=O)O` [DECANOIC ACID]: 80%.
As to `CCCCCCC/C=C/C(=O)N1CCCCC1`, the mortality at 5000 µg/mL in the data set with Echinochloa crus-galli [1] was determined as 80%.
As for `CCCCCCCCCC(=O)NC1CCCC1` [N-CYCLOPENTYLDECANAMIDE], in the data set with Echinochloa crus-galli [1], the mortality at 5000 µg/mL is below 20%.
`C1CCCNCC1`: the mortality result in the data set with Echinochloa crus-galli [1] is “inactive”.
On the same count and under the same terms, next, `C1CCNC1`: “inactive”.
On to `CCCCCCC/C=C/C(=O)N1CCCC1`, for which the mortality at 5000 µg/mL in the data set on Echinochloa crus-galli [1] turned out to be 80%.
For the compound `C1CCNCC1`, in the data set on Echinochloa crus-galli [1], the mortality entry is “inactive”.
On to `CCCCC/C=C\C=C\C(=O)NC1CCCC1`, for which, in the data set on Echinochloa crus-galli [1], the mortality at 5000 µg/mL is below 20%.
Same read-out and setting: next, `CCCCC/C=C\C=C\C(=O)N1CCCCC1` [(2E,4Z-DECADIENOYL)PIPERIDINE]: 80%; `CCCCCCCCCC(=O)N1CCCCCC1` [N-(DECANOYL)HEXAMETHYLENEIMINE]: 80%.
Same read-out and setting: the result for `O=C(/C=C/c1ccccc1)N1CCCC1` reads 80%.
Turning to `NC1CCCC1`, the mortality entry with Echinochloa crus-galli [1] was “inactive”.
Take `O=C(/C=C/c1ccccc1)N1CCCCC1`: the mortality at 5000 µg/mL in the data set on Echinochloa crus-galli [1] was found to be 40%.
